Results: ChEMBL document CHEMBL4325883, “Non-chelating p-phenylidene-linked bis-imidazoline analogs of known influenza virus endonuclease inhibitors: Synthesis and anti-influenza activity” (Eur J Med Chem, 2019)

Columns and labels:
[1] = Cytotoxicity against MDCK cells after 24 hrs by MTT assay; format: cell-based, Canis lupus familiaris; details: dog
Outline: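 MDCK cells grown 24 h at 36 °C, 5% CO2 to confluence. Threefold dilutions in MEM added for 24 h. Cells washed twice with saline, then MTT in MEM for 1 h at 36 °C. Formazan dissolved in DMSO, OD read at 540 nm. CC50 (50% cell death) from four-parameter logistic fit.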

[2] = Selectivity index, ratio of CC50 for MDCK cells to IC50 for Influenza A virus (A/Puerto Rico/8/34(H1N1)) […] infected in MDCK cells; format: toxicity, cell-based; details: dog, read-out: Ratio CC50/IC50
Outline: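 SI computed as CC50/IC50. CC50 from the MTT assay on MDCK cells (24 h). IC50 is the concentration halving A/PR/8/34 (H1N1) titer in MDCK cells, measured by hemagglutination.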

SMILES | CC50 at 24 h [1] | selectivity ratio [2]
COc1ccc(N2CCN=C2c2ccc(C3=NCCN3c3ccc(OC)cc3)cc2)cc1 | 361 µM | 23
Fc1ccc(N2CCN=C2c2ccc(C3=NCCN3c3ccc(F)cc3)cc2)cc1 | 144 µM | 12
FC(F)(F)c1ccc(N2CCN=C2c2ccc(C3=NCCN3c3ccc(C(F)(F)F)cn3)cc2)nc1 | 455 µM | 4
c1ccc(N2CCN=C2c2ccc(C3=NCCN3c3ccccc3)cc2)cc1 | > 817 µM | > 11
c1cncc(N2CCN=C2c2ccc(C3=NCCN3c3cccnc3)cc2)c1 | > 813 µM | > 12
c1ccc(N2CCN=C2c2ccc(C3=NCCN3c3ccccn3)cc2)nc1 | 127 µM | 4
c1cnc(N2CCN=C2c2ccc(C3=NCCN3c3cnccn3)cc2)cn1 | > 809 µM | –
Clc1ccc(N2CCN=C2c2ccc(C3=NCCN3c3ccc(Cl)cc3)cc2)cc1 | 9 µM | 2
c1ccc(N2CCN=C2c2ccc(C3=NCCN3)cc2)cc1 | > 1030 µM | > 34
COc1ccc(N2CCN=C2c2ccc(C3=NCCN3)cc2)cc1 | 224 µM | 5
Fc1ccc(N2CCN=C2c2ccc(C3=NCCN3)cc2)cc1 | > 971 µM | > 15
CC(N)C12CC3CC(CC(C3)C1)C2 (stereo not drawn) [RIMANTADINE] | 62 µM | 6
